The values below come from ChEMBL document CHEMBL1833940, “Discovery of 3-(2,6-dichloro-3,5-dimethoxy-phenyl)-1-{6-[4-(4-ethyl-piperazin-1-yl)-phenylamino]-pyrimidin-4-yl}-1-methyl-urea (NVP-BGJ398), a potent and selective inhibitor of the fibroblast growth factor receptor family of receptor tyrosine kinase” (J Med Chem, 2011).

One data set concerns the target Cytochrome P450 2C9 (Homo sapiens, UniProt P11712). The data set is described as follows: Inhibition of CYP2C9 using MFC as substrate. In kind it is ADME. In outline:
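Human CYP450 inhibition was measured with isoform-specific fluorogenic probe substrates: CEC for 1A2 and 2C19, MFC for 2C9, AMMC for 2D6. Incubation was at 37 °C with an NADPH-regenerating system in 384-well format. Metabolite was quantified by fluorescence, and IC50 was obtained by curve fitting.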

In another data set the test system is Tumour. Kind of data set: Cmax in tumor of RT112/luc1 cells implanted athymic nude mouse at 20 mg/kg, po by LC/MS/MS analysis. Format: ADME, organism-based, Neoplasm. Details: dose 20 mg/kg, route oral. The settings on record: in vivo. In a few lines: (§1)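 Female athymic nude mice carried subcutaneous RT112/luc1 tumors (5×10^6 cells, 50% Matrigel; about 300–400 mm3). Dosing was either 5 mg/kg iv by tail vein in NMP/PEG200 (1:9) or 20 mg/kg oral suspension in PEG300/D5W (2:1). Groups of mice (n = 4) were sacrificed at 0.083–24 h. Plasma and tumor levels were measured by LC-MS/MS (LOQ 5 ng/mL, 10 ng/g).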

A further data set has as its system Plasma. The data set is described as follows: Dose normalized AUC in plasma of RT112/luc1 cells implanted athymic nude mouse at 20 mg/kg, po by LC/MS/MS analysis. Format: ADME, organism-based. Details: dose 20 mg/kg, route oral. The settings on record: in vivo. In outline:
as §1

Data set [1] is described as follows: Antiproliferative activity against human JMSU1 cells overexpressing wild type FGFR3 after 72 hrs. Format: functional, cell-based. The settings on record: JMSU-1, 72 h. In a few lines: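 Bladder cancer lines from ATCC or DSMZ were seeded in 96-well plates (RT4, RT112 at 8500 cells/well; others at 5000 cells/well) in growth medium. Compound dilutions or DMSO were added 24 h later and incubated 72 h. Cells were fixed with glutaraldehyde, stained with 0.05% methylene blue and eluted with 3% HCl, then OD650 nm was read.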

The target of data set [2] is Tyrosine-protein kinase Mer (Homo sapiens, UniProt Q12866). The data set is described as follows: Inhibition of recombinant MER. In outline: (§2)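 Purified recombinant kinases under optimized conditions, with peptide substrates and ATP at each kinase's Km. Phosphorylation was read out by microfluidic mobility shift, and IC50 values were obtained.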
The target of data set [3] is Mitogen-activated protein kinase kinase kinase 8 (Homo sapiens, UniProt P41279). Kind of data set: Inhibition of recombinant COT. In outline: as §2
Data set [4] concerns the target Glycogen synthase kinase-3 beta (Homo sapiens, UniProt P49841). The data set is described as follows: Inhibition of recombinant GSK3-beta. In a few lines:
(§3)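 Purified recombinant kinases under optimized conditions with peptide substrates. ATP was set at each kinase's Km. Phosphorylation was read by microfluidic mobility-shift separation of substrate and product; IC50 determined.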

The target of data set [5] is Insulin-like growth factor 1 receptor (Homo sapiens, UniProt P08069). Kind of data set: Inhibition of recombinant IGF1R. In outline: as §3
Data set [6] deals with Tyrosine-protein kinase JAK1 (Homo sapiens, UniProt P23458). The data set is described as follows: Inhibition of recombinant JAK1. In outline:
as §3

Data set [7] concerns the target Serine/threonine-protein kinase pim-2 (Homo sapiens, UniProt Q9P1W9). Kind of data set: Inhibition of recombinant PIM2. In a few lines:
as §3

Data set [8] deals with Protein kinase C alpha type (Homo sapiens, UniProt P17252). Kind of data set: Inhibition of recombinant PKCalpha. In outline: as §3
For data set [9], the target named is Protein kinase C theta type (Homo sapiens, UniProt Q04759). The data set is described as follows: Inhibition of recombinant PKCtheta. In a few lines:
as §3

For data set [10], the target named is Serine/threonine-protein kinase N1 (Homo sapiens, UniProt Q16512). The data set is described as follows: Inhibition of recombinant PKN1. In outline:
as §3

Data set [11] deals with Tyrosine-protein kinase SYK (Homo sapiens, UniProt P43405). Kind of data set: Inhibition of recombinant SYK. In outline: as §2
In data set [12] the test system is RT-112. The data set is described as follows: Antitumor activity against human RT112 cells xenografted in athymic nude mouse assessed as tumor stasis at 30 mg/kg, po administered for 12 days. More on the design: dose 30 mg/kg. In kind it is functional, organism-based. In outline:
(§4)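 Female HsdNpa:Athymic Nude-nu mice received RT112/luc1 cells (luciferase retroviral line; about 1–2×10^5 cells) into the bladder lumen. Oral treatment started 14 days after inoculation: suspension in PEG300/D5W (2:1) at 10 or 30 mg/kg/qd for 12 days. Tumor burden was measured by IVIS bioluminescence 10 min after iv D-luciferin. T/C was computed from change in light emission; ANOVA with Dunnett's test.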
(In general: A xenograft is tissue or cells of one species grown in another, often human tumour cells in immunodeficient mice.)

In another data set the test system is Rattus norvegicus. The data set is described as follows: Inhibition of FGFR autophosphorylation in RT112 tumor bearing po dosed nude rowett rat assessed as decrease in pMAPK concentration administered as a single dose by Western blot analysis. Format: functional, organism-based. In outline:
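RT112 subcutaneous xenografts in female nude Rowett rats (n = 4). Single oral gavage of the monophosphate salt at 4.25 or 8.51 mg/kg (free base equivalents) in acetic acid–acetate buffer pH 4.6/PEG300 (1:1). Tumors were collected at time points up to 24 h, frozen, homogenized and lysed. Western blots probed pFRS2(Tyr196) and pMAPK, with total FRS2, total MAPK or β-tubulin as loading controls.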
A general note: Immunoblotting shows a protein as a band on a membrane.

Data set [13] relates to RT-112. Kind of data set: Antitumor activity against human RT112 cells xenografted in athymic nude mouse assessed as tumor growth inhibition at 10 mg/kg, po administered for 12 days. In kind it is functional, organism-based. Details: dose 10 mg/kg. In outline:
as §4

The test system of data set [14] is RT-112. The data set is described as follows: Antitumor activity against human RT112 cells xenografted in nude Rowett rat assessed as tumour regression at 10 mg/kg, po qd administered for 20 days. Format: functional. In a few lines: (§5)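 Female nude Rowett rats aged 6–9 weeks were given 1×10^6 RT112 cells subcutaneously in HBSS/50% Matrigel. Treatment began at about 100 mm3 mean tumor volume (n = 8): monophosphate salt in acetate buffer pH 4.6/PEG300 (1:1) by gavage, 5 mL/kg, at 5, 10, 15 mg/kg/qd free base for 20 days. Tumors were measured by caliper (L×W×H×π/6). Readouts were T/C and % regression from start volume.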

Data set [15] deals with RT-112. Kind of data set: Antitumor activity against human RT112 cells xenografted in nude rowett rat assessed as tumor regression at 15 mg/kg, po qd administered for 20 days. In kind it is functional. In a few lines: as §5
The test system of a further data set is Mus musculus. The data set is described as follows: Antiangiogenic activity in po dosed FVB mouse agar chamber model assessed as inhibition of b-FGF-induced angiogenesis around the capsule. Format: functional, organism-based. In a few lines: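 Female FVB mice implanted subcutaneously with perfluoroalkoxy-Teflon chambers holding 0.8% agar with 20 U/mL heparin, with or without dog VEGF 2 μg/mL or bFGF 0.3 μg/mL. Oral dosing at 10, 30, 50 mg/kg/day in 10% NMP/PEG300 (5 mL/kg), started before implantation and continued 3 days. Capsules were removed 24 h after the last dose. Readout was capsule weight and Tie-2 by ELISA, as % inhibition against vehicle and no-growth-factor background.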

SMILES strings stand for the structures. Calls of active or inactive are those of the source. No cut-off for these calls is given here. Where only a bound is given, the exact number is not on record here.

Tyrosine-protein kinase JAK1, sequence (P23458 whole entry): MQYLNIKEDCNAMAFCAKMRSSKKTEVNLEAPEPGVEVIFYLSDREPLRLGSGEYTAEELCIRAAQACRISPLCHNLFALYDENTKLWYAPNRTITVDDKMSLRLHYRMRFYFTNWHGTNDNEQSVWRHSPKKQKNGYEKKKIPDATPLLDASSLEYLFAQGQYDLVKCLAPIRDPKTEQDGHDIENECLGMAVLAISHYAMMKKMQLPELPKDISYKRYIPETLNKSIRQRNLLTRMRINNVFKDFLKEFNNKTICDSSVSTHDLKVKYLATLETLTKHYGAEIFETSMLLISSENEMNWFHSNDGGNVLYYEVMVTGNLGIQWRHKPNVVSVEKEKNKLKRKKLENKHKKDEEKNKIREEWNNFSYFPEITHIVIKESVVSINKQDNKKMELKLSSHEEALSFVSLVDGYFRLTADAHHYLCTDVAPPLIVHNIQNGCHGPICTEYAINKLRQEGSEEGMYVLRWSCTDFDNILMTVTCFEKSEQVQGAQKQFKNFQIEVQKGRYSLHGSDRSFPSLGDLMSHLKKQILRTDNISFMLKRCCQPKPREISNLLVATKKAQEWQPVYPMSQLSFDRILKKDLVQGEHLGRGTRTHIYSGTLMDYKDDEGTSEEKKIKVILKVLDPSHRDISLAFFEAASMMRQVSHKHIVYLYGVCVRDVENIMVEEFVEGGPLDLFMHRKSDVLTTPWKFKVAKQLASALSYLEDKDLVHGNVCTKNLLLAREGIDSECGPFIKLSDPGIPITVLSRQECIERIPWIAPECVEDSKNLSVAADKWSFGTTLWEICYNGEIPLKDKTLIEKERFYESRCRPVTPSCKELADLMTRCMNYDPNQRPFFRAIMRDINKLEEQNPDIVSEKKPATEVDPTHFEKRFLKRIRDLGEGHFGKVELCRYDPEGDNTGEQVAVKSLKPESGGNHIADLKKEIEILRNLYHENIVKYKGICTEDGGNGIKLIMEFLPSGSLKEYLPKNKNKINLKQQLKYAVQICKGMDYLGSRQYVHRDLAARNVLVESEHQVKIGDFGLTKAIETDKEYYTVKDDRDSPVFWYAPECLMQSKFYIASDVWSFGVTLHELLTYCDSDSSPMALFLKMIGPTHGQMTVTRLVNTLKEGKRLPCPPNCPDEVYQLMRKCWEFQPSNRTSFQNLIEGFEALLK
Protein kinase C theta type, sequence (Q04759 whole entry): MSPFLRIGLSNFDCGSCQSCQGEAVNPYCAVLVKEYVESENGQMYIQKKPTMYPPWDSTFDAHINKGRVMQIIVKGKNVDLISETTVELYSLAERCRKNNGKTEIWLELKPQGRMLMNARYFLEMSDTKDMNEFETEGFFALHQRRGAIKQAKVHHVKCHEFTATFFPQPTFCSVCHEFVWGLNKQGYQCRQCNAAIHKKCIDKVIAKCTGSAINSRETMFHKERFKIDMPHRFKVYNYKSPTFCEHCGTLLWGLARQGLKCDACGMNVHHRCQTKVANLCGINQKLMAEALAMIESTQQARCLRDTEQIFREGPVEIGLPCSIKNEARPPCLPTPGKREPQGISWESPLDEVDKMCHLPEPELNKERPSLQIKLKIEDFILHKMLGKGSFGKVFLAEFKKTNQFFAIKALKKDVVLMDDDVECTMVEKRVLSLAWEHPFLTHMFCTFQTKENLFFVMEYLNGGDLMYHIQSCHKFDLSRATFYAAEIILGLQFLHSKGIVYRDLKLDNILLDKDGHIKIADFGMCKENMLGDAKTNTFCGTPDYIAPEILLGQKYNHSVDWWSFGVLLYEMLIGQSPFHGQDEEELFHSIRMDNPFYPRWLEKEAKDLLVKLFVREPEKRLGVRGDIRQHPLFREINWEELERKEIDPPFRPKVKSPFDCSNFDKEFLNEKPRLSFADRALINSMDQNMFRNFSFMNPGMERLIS
Glycogen synthase kinase-3 beta, sequence (P49841 whole entry): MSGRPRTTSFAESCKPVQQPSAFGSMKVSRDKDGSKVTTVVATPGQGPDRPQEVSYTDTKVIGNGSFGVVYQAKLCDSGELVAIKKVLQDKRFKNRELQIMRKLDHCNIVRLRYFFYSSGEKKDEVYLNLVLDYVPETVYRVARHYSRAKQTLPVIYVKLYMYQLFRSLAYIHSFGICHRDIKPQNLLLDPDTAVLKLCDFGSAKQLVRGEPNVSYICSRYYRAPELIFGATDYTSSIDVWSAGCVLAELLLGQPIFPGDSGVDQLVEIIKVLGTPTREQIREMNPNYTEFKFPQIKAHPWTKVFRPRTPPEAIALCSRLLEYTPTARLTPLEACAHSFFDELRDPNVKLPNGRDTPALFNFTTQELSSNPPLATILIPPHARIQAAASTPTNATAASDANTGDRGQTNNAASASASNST
Tyrosine-protein kinase Mer, sequence (Q12866 whole entry): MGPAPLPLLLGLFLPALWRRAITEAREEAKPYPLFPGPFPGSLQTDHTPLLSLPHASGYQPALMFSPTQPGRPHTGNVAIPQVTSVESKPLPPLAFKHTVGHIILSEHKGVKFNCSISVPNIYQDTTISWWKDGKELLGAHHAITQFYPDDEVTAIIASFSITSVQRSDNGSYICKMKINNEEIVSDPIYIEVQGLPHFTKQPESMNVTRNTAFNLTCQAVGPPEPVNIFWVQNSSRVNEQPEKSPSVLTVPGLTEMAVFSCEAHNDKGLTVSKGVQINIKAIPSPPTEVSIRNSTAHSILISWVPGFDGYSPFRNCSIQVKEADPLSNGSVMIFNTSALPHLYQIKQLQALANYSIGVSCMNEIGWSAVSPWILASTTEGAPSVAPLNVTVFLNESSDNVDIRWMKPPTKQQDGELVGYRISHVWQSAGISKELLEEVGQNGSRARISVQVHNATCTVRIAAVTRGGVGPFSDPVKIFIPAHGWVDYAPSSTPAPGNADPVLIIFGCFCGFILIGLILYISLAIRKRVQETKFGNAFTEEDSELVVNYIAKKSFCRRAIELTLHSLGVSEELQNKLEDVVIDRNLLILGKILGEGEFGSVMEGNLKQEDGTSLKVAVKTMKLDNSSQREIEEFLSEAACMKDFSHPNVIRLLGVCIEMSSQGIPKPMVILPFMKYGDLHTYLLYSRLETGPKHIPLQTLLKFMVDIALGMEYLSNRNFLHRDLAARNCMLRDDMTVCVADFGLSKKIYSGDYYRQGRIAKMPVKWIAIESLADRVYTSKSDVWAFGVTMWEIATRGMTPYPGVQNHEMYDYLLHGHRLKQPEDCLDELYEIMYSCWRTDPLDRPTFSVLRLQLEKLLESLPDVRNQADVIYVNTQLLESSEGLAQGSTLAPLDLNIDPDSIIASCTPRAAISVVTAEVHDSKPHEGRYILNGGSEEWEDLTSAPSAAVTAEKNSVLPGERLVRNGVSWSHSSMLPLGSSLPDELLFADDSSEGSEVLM
Serine/threonine-protein kinase N1, sequence (Q16512 whole entry): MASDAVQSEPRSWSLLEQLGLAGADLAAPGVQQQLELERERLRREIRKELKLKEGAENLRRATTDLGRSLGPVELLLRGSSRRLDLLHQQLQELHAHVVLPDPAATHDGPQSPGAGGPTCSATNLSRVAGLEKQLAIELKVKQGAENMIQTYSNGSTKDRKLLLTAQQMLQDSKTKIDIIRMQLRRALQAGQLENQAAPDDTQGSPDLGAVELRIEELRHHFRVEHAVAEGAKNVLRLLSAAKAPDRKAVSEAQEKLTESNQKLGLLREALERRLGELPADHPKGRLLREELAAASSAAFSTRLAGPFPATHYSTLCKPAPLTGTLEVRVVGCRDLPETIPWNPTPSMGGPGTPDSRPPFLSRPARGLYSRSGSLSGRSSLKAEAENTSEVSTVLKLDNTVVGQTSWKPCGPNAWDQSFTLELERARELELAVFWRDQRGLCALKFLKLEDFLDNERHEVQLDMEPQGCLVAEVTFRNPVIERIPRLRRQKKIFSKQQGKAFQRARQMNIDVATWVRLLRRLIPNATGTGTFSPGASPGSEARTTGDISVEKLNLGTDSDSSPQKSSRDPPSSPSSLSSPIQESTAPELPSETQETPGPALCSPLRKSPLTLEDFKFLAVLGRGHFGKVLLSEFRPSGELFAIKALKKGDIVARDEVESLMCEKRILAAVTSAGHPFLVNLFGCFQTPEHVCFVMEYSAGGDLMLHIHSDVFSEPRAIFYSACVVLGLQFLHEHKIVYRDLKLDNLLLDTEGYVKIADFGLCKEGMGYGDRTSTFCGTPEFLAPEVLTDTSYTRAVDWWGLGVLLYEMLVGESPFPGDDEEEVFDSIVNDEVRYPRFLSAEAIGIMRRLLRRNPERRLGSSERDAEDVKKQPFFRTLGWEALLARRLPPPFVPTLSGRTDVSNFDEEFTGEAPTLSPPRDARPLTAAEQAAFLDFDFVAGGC

As a reminder, the IC50 is the concentration at which inhibition is half-maximal. On to `CCN1CCN(c2ccc(Nc3cc(N(C)C(=O)Nc4c(Cl)c(OC)cc(OC)c4Cl)ncn3)cc2)CC1.O=P(O)(O)O` [INFIGRATINIB PHOSPHATE], for which the IC50 was over 10 µM against Cytochrome P450 2C9; 0.015 µM in [1]; over 10 µM in data set [2]; over 10 µM in [3]; over 10 µM in [4]; over 10 µM in data set [5]. Besides, the IC50 in data set [6], in data set [7], in [8], in [9], in [10] and in data set [11] was over 10 µM each time. In the data set on Tumour, this compound had a Cmax of 1.63 nmol/g. This compound also returned an AUC/dose in the data set with Plasma of 0.18 µM·h. Moreover, in the data set with RT-112 [12], the result was Active. Also, the inhibition result with Rattus norvegicus and in the data set on Mus musculus was “Dose-dependent effect” each time. In the data set with RT-112 [13], the inhibition entry is “Active”. The figures for the Activity with RT-112 [14] and in the data set on RT-112 [15] were 66% and 73%, respectively.
